Data set [1] relates to Mus musculus. Nature of the data set: Anticonvulsant activity in Swiss mouse assessed as protection against maximal electroshock-induced seizures at 30 mg/kg, ip administered 30 mins before electroshock challenge measured after 30 mins. Format: functional, organism-based. Details: dose 30 mg/kg. Put shortly: (§1)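 Swiss mice (18-22 g) given the test compound i.p. in DMSO at 30, 100 or 300 mg/kg for phase I screening. Maximal electroshock was applied 30 min after dosing, and protection against the MES-induced seizure was scored.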

The subject of data set [2] is Mus musculus. Description: Anticonvulsant activity in Swiss mouse assessed as protection against subcutaneous pentylenetetrazol-induced seizures at 30 mg/kg, ip after 30 mins. Format: functional, organism-based. On the set-up: dose 30 mg/kg. Put shortly:
(§2)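 Swiss mice (18-22 g) were dosed i.p. in DMSO at 30, 100 or 300 mg/kg. Pentylenetetrazol (85 mg/kg) was then injected s.c. Protection meant no clonic spasms lasting at least 5 s over a 30 min period after test compound administration.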

Data set [3] deals with Mus musculus. Description: Anticonvulsant activity in Swiss mouse assessed as protection against subcutaneous pentylenetetrazol-induced seizures at 100 mg/kg, ip after 30 mins. Format: functional, organism-based. Details: dose 100 mg/kg. Put shortly:
as §2

The test system of data set [4] is Mus musculus. Description: Anticonvulsant activity in ip dosed Swiss mouse assessed as protection against maximal electroshock-induced seizures administered 30 mins before electroshock challenge measured after 30 mins. Format: functional. Put shortly:
(§3)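 Phase II quantification in Swiss mice (18-22 g), with compounds dissolved in DMSO and given i.p. Groups of 10 mice received a range of doses until at least three points fell within 10-90% protection against MES-induced seizures. ED50 and 95% confidence intervals were derived by the trimmed Spearman-Karber method.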

The nature of data set [5]: Neurotoxicity against Swiss mouse after 4 hrs by rotarod ataxia test. The note with it: in vivo. Format: toxicity, organism-based. Put shortly:
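Neurologic deficit was scored in Swiss mice (18-22 g) by rotarod ataxia test after i.p. dosing in DMSO (phase I: 30, 100, 300 mg/kg, assessed at 30 min and 4 h). For TD50, groups of 10 mice received a range of doses giving at least three points within 10-90% minimal neurotoxicity, calculated by trimmed Spearman-Karber with 95% confidence intervals.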

Data set [6] is filed under the species Mus musculus. Nature of the data set: Protective index, ratio of TD50 for Swiss mouse to ED50 for Swiss mouse by maximal electroshock-induced seizures test. Format: functional.
The subject of data set [7] is Mus musculus. Description: Anticonvulsant activity in Swiss mouse assessed as protection against maximal electroshock-induced seizures at 100 mg/kg, ip administered 30 mins before electroshock challenge measured after 30 mins. Format: functional, organism-based. On the set-up: dose 100 mg/kg. Put shortly: as §1
For data set [8], the system named is Mus musculus. Nature of the data set: Anticonvulsant activity in ip dosed Swiss mouse assessed as protection against maximal electroshock-induced seizures after 30 mins. The note with it: 0.5 h. Format: functional. Put shortly:
as §3

In data set [9] the test system is Mus musculus. Description: Protective index, ratio of TD50 for Swiss mouse to ED50 for Swiss mouse by subcutaneous pentylenetetrazol-induced seizure test. Format: functional.
For data set [10], the system named is Mus musculus. Description: Anticonvulsant activity in Swiss mouse assessed as protection against maximal induced seizures at 300 mg/kg, ip administered 30 mins before electroshock challenge measured after 30 mins. Format: functional, organism-based. Details: dose 300 mg/kg. Put shortly: as §1
Data set [11] relates to Mus musculus. Nature of the data set: Anticonvulsant activity in Swiss mouse assessed as protection against subcutaneous pentylenetetrazol-induced seizures at 300 mg/kg, ip after 30 mins. Format: functional, organism-based. On the set-up: dose 300 mg/kg. Put shortly:
as §2

SMILES strings stand for the structures. Active and inactive are the calls of the source. The calls are words filed in the database; no cut-off is given here.

For the compound `O=c1[nH]nc2n1-c1ccc(OCc3cccc(F)c3)cc1CCC2`, the result in [1] was Active. Moreover, the result in data set [2] and in data set [3] was inactive. For the same compound, the ED50 in data set [4] was found to be 17.6 mg/kg. The compound also came in with a TD50 at 4 h in data set [5] of over 931 mg/kg. In data set [6], the PI is on record as over 52.9.
Regarding `CCCCOc1ccc2c(c1)CCCc1n[nH]c(=O)n1-2`, the outcome in data set [7] and in data set [3] was Active. Further, the 50% effective dose (ED50) in data set [4] and in [8] was 37.3 mg/kg throughout. In addition, in [5], the TD50 at 4 h was over 1120 mg/kg. For the same compound, the PI in data set [6] is reported as over 29.9; in data set [9], over 17.
Turning to `COc1ccc2c(c1)CCCc1n[nH]c(=O)n1-2`, in [10], the result was Active. Also, the outcome in [2], in data set [3] and in data set [11] was inactive.
Consider `NC(=O)N1c2ccccc2C=Cc2ccccc21` [CARBAMAZEPINE], for which the ED50 in data set [4] and in data set [8] was 9.2 mg/kg throughout. In data set [5], this compound came in with a TD50 at 4 h of 74.4 mg/kg. Also, the PI in [9] is under 0.74.
For the compound `O=c1[nH]nc2n1-c1ccc(OCc3ccccc3Cl)cc1CCC2`, in data set [7], the outcome was Active. Further, the result in data set [3] was inactive. Also, the ED50 in data set [4] was 32.9 mg/kg. Besides, the TD50 at 4 h in data set [5] was over 931 mg/kg. In addition, in data set [6], the PI was over 28.3.
`CCCCCCCOc1ccc2c(c1)CCCc1n[nH]c(=O)n1-2`: the result in [1] and in [3] was Active. The ED50 in [4] and in data set [8] was 17.6 mg/kg each time. Further, the TD50 at 4 h in [5] was over 1120 mg/kg. Further, the results for the PI in [6] and in data set [9] were over 63.4 and over 25.9, respectively.
Turning to `Cc1ccc(COc2ccc3c(c2)CCCc2n[nH]c(=O)n2-3)cc1`, the result in data set [2] and in data set [3] was inactive. Besides, in data set [4], the ED50 was 50 mg/kg. The compound further came in with a TD50 at 4 h in data set [5] of over 931 mg/kg. In addition, in data set [6], the PI is reported as over 18.6.
Consider `O=c1[nH]nc2n1-c1ccc(OCc3ccccc3)cc1CCC2`, for which, in [7], the outcome was Active. In addition, in data set [4], the median effective dose (ED50) was determined as 30.5 mg/kg. In addition, the TD50 at 4 h in data set [5] was over 931 mg/kg. Also, in [6], the PI is over 30.5.
As for `O=c1[nH]nc2n1-c1ccc(OCc3ccc(F)cc3)cc1CCC2`, in data set [2], the outcome was inactive. Besides, the median effective dose (ED50) in [4] came out at 22.8 mg/kg. Also, the TD50 at 4 h in data set [5] was over 931 mg/kg. In addition, the PI in [6] was over 40.8.
Regarding `CCCCCCOc1ccc2c(c1)CCCc1n[nH]c(=O)n1-2`, the result in [1] and in data set [3] was Active. The ED50 in data set [4] and in data set [8] was 17.9 mg/kg each time. For the same compound, the TD50 at 4 h in data set [5] is over 1120 mg/kg. Also, the PI in data set [6] is reported as over 62.4; in [9] it was over 24.
For `O=c1[nH]nc2n1-c1ccc(OCc3ccc(Cl)cc3)cc1CCC2`, the outcome in data set [7] was Active. Moreover, the outcome in data set [11] was inactive. Besides, in [4], the median effective dose (ED50) is 40.1 mg/kg. This compound displayed a TD50 at 4 h in [5] of over 931 mg/kg. Also, the PI in [6] is reported as over 23.2.
In the case of `CCCOc1ccc2c(c1)CCCc1n[nH]c(=O)n1-2`, in [2], the outcome was inactive. Moreover, the ED50 in data set [4] was determined as 75.5 mg/kg. The compound also displayed a TD50 at 4 h in data set [5] of over 931 mg/kg. Further, the PI in [6] is on record as over 12.3.
In the case of `O=c1[nH]nc2n1-c1ccc(OCc3ccc(Br)cc3)cc1CCC2`, the outcome in data set [7] was Active. Moreover, the median effective dose (ED50) in [4] is 55.8 mg/kg. Also, in [5], the TD50 at 4 h is over 931 mg/kg. In data set [6], the PI is given as over 16.7.
For `CCCCCCCCOc1ccc2c(c1)CCCc1n[nH]c(=O)n1-2`, the result in [3] was Active. Besides, the ED50 in [4] and in [8] was 20.7 mg/kg each time. This compound also displayed a TD50 at 4 h in [5] of over 1120 mg/kg. Further, the PI in data set [6] is given as over 54; in [9] it was over 22.2.
For `CCCCCOc1ccc2c(c1)CCCc1n[nH]c(=O)n1-2`, the outcome in [1] and in [3] was Active. Moreover, the 50% effective dose (ED50) in data set [4] and in [8] was 24.6 mg/kg each time. The same compound gave a TD50 at 4 h in data set [5] of over 1120 mg/kg. Also, the PI in data set [6] is given as over 45.4; in [9], over 29.4.
With `O=c1[nH]nc2n1-c1ccc(OCc3cccc(Cl)c3)cc1CCC2`, in [4], the median effective dose (ED50) stood at 26.4 mg/kg. In data set [5], this compound gave a TD50 at 4 h of over 931 mg/kg. For the same compound, the PI in data set [6] is recorded as over 35.3.
As to `O=c1[nH]nc2n1-c1ccc(OCc3ccccc3F)cc1CCC2`, in [1], the result was Active. Moreover, the result in [2] and in data set [11] was inactive. In addition, in data set [4], the 50% effective dose (ED50) was found to be 18.4 mg/kg. Moreover, the TD50 at 4 h in [5] was over 931 mg/kg. In addition, the PI in data set [6] was over 50.6.

These data come from ChEMBL document CHEMBL1759940, “Synthesis and anticonvulsant activity of 8-alkoxy-5,6-dihydro-4H-[1,2,4]triazolo[4,3-a][1]benzazepin-1-one derivatives” (Eur J Med Chem, 2011).
